# NR2E3 ag-1 = human photoreceptor-specific nuclear receptor agonism. Q9Y5X4. CHO-S Gal4-NCOR/VP16-NR2E3 two-hybrid, luciferase. inhibition of corepressor binding, % at 3.98 µM. 360,000 tested, 0.35% active. AID 602229;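 active means inhibition above the mean of all tested compounds plus 3 SD, cut at about 70% in these data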;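 further: 0% = DMSO with NR2E3 transfected cells and 100% = cells lacking NR2E3 construct; higher means lower luciferase signal from less NR2E3 corepressor binding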
# NR2E3 ag-2 = activates human photoreceptor nuclear receptor NR2E3; Q9Y5X4; GST-NR2E3/biotin-RetCOR TR-FRET, 1536-well; inhibition of corepressor binding, % at 4.78 µM; 320,000 tested, 0.12% active;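 active means percent inhibition above the cutoff of mean plus 3 SD of all tested compounds, set per screening campaign, cut at about 20% in these data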;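 further: 0% = DMSO wells and 100% = biotin wells as full block of FRET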
#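 System: GST-tagged NR2E3 plus biotinylated RetCOR corepressor; Amount: 1.35 nM GST-tagged NR2E3 final; Dosing: single nominal compound dose of 4.8 µM; Schedule: 5 h incubation at 4 °C; Technique: TR-FRET with europium anti-GST and streptavidin-D2, 340 nm excitation; Controls: biotin wells as high control, 0.6% DMSO wells as low control.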
# Rev-erbA mod = Rev-erb alpha (human) modulation; P20393; Rev-erbα–FITC-DNA binding, fluorescence polarization, 90 min; activity, % at 10 µM; 370,000 tested, 0.79% active; AID 1259318;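 active means activity above about 14%, limit read from the data; passing the limit was not always enough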;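 further: 0% = DMSO wells with 35 nM protein and 100% = DMSO wells with 750 nM protein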
# Target sequence (P20393 whole entry, looked up): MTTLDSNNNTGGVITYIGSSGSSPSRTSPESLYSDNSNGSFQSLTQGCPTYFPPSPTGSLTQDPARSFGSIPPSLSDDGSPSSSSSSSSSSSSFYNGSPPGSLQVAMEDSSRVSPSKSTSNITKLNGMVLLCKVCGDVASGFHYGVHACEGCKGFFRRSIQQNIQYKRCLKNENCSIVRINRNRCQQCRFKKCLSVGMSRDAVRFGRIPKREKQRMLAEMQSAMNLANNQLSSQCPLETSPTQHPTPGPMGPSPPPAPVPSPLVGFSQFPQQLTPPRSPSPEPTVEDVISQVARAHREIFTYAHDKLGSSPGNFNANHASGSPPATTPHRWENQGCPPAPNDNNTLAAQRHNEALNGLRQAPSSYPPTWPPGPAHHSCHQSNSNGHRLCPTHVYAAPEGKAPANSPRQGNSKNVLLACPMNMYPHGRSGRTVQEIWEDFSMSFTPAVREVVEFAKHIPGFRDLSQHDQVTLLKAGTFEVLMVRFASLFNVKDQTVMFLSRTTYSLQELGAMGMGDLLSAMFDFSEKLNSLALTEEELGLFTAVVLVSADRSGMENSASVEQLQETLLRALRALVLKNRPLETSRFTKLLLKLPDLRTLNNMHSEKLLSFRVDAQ
# PG9 binder = PG9 antibody binding by small molecule; TR-FRET gp120-PG9 antibody binding; inhibition, % at 6.7 µM; 360,000 tested, 0.43% active; in the data active means inhibition above about 8.5%
# NR1D1 mod conf = Rev-erb alpha (human) modulation, hit confirmation. shares compounds with Rev-erbA mod. Rev-erb alpha FITC-DNA binding, fluorescence polarization, 90 min. activation, % at 25 µM. 3,000 tested, 61% active. AID 1259319;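 active means activation at or above a set limit, or at least 3 SD above the negative control mean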;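 further: 0% = 35 nM protein with DMSO and 100% = 750 nM protein high control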
# RORg DNA counter = counter-screen for Rev-erb alpha modulators: RORgamma DNA binding; IC50, µM; shares compounds with Rev-erbA mod; purified RORgamma protein-FITC-DNA binding, fluorescence polarization; 910 tested, 8% active; AID 1259320;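 active means Compounds whose fitted half-maximal concentration for disrupting protein-DNA binding is below 10 micromolar; the record names Rev-erb in its text, so the target is in doubt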
# Active calls of the source: *; i = inactive; . = no result shown. Shown are actives, neighbours in structure and some others; about 1.4% of the full set was active somewhere.
SMILES,NR2E3 ag-1,NR2E3 ag-2,Rev-erbA mod,PG9 binder,NR1D1 mod conf,others
CCN(CC)CCCNc1ccc2ncn3c4ccc(O)cc4c(=O)c1c23,34,.,92*,-19,50*,
Cc1ccc(NS(=O)(=O)c2ccc3[nH]c(=O)oc3c2)c(C)c1,-6,-3,1,-1,.,
Cc1cccc2cc(C#N)c(SCC#N)nc12,-1,-7,63*,2,53*,RORg DNA counter=>40
O=C(Oc1cccc2ccccc12)c1ccccc1,-1,.,2,-2,.,
Cn1ncc(Cl)c(Oc2ccc(C(C)(C)C)cc2)c1=O,-1,1,-3,0,.,
CCN(CC)c1ccc(NC(=O)c2ccc3c(c2)OCO3)cc1,-131,-6,16*,-11,1,
O=C(Nc1ccnn1C1CCN(Cc2ccn[nH]2)CC1)c1ccccc1,20,1,16*,-1,-5,
Cc1nc2ncnn2c(C)c1CCC(=O)Nc1csc(N)n1,-9,3,-1,-1,.,
COc1cc2ccccc2cc1C(=O)Nc1ccc(Cl)cn1,-42,2,31*,0,17,
COc1ccc(OC)c(NC(=O)C2CCN(c3cc(-c4ccccc4)nc4ncnn34)CC2)c1,9,-3,35*,-2,17,
CCSC1=N/C(=C\C=C2/Oc3ccccc3N2CC)C(=O)S1,-40,-3,50*,-3,46*,RORg DNA counter=>40
CSc1ccccc1C(=O)OCC(=O)N1CCCCCC1,-41,.,-8,1,.,
CCCCCNC(=O)C(c1cccc2ccccc12)n1c(=O)c(-c2ccccc2)nc2ccccc21 (centres undefined),.,.,-4,0,.,
CC#CCN(Cc1ccco1)C(=O)C1CCC(=O)N(Cc2ccccc2F)C1 (centres undefined),-26,2,0,0,.,
CCCOc1cc(N(CC)CC)ccc1/C=C(/C#N)c1nc2ccc(C)cc2[nH]1,-16,-6,32*,-1,41*,
CCOC(=O)C1=C(c2ccccc2)O/C(=C(\C(=O)OC)C(F)(F)F)S1,-26,-1,25*,-3,18*,
O=C(NC1CCCC1)[C@@H]1CCCN1C(=O)[C@H](Cc1cccnc1)NC(=O)N1CCOCC1,.,.,7,0,.,
CCCOc1cccc(-c2nnc(NC(=O)c3ccco3)s2)c1,-42,3,23*,1,5,
Cc1ccc(S(=O)(=O)N2CCC(C(=O)Nc3nnc(COc4ccccc4)s3)CC2)cc1,-58,.,2,0,.,
CC(=O)Nc1ccc(S(=O)(=O)NCCSCc2cccc(Cl)c2)cc1,-10,-4,9,-2,.,
COc1ccc(C(C)=O)cc1CC1(C)C(=O)Nc2ccc(-c3ccccc3OC)cc21 (centres undefined),1,.,1,0,.,
CC(C)CCn1c(=O)c2sccc2n2c(CCCC(=O)N3CCC(N4CCCCC4)CC3)nnc12,-11,-1,-1,0,.,
Oc1ccc(C[C@@H]2CNC(=S)N2CCCCC2CCCCC2)cc1,5,2,-3,-1,.,
CCOC(=O)c1ccccc1NC(=O)c1n[nH]c(=O)c2ccccc12,0,4,53*,0,25*,
O=C(NCc1ccc(F)cc1)c1c(O)c2cccc3c2n(c1=O)CCC3,-11,3,37*,1,11,
SMILES,NR2E3 ag-1,NR2E3 ag-2,Rev-erbA mod,PG9 binder,NR1D1 mod conf,others
Oc1ccccc1Cn1nnc2ccccc21,7,3,4,2,.,
Cc1cccc(C)c1OCc1cc(C(=O)NCC2CCCCC2)no1,-25,-1,1,0,.,
CN(C)c1nc(-c2cccnc2)nc(-c2ccccc2)c1C#N,-12,.,37*,-2,29*,RORg DNA counter=>40
CCCCS(=O)(=O)N1CCCC(C(=O)NCC2CCCO2)C1 (centres undefined),-44,-3,-4,0,.,
Cc1c(C2N3CC4(C)CN2CC(C)(C3)C4=O)c2ccccc2n1C (centres undefined),-3,3,42*,0,69*,RORg DNA counter=>40
Cn1c(=O)c2c(-c3ccccc3)n(-c3cc([N+](=O)[O-])ccc3N)cc2n(C)c1=O,-7,.,6,0,.,
COC(=O)c1ccc(CNC(=O)c2coc3ccccc3c2=O)cc1,-9,3,5,0,.,
CSc1cc(-c2ccc(Cl)cc2)[nH]c(=O)c1C#N,-5,2,82*,2,12,
O=S(=O)(c1cccs1)N1CCN(CCOc2ccc(Cl)cc2)CC1,-3,3,1,-1,.,
CCOc1nc(-c2ccccc2)c2cc(Br)ccc2n1,-17,1,27*,1,15,
O=C(CSc1nc2ccccc2nc1N1CCCCC1)N1CCN(C(c2ccccc2)c2ccc(Cl)cc2)CC1 (centres undefined),.,.,19*,.,21*,
Cc1cc(N2CCN(c3ncccn3)CC2)nc2c(C)cccc12,-9,0,35*,-2,6,
CCN(CC)C(=O)C1=C(C)N(Cc2ccc(F)cc2)C(=O)C(CC(=O)NC2CCCCC2)C1 (centres undefined),7,.,-2,1,.,
CCOC(=O)c1sc(NC(=S)NC(=O)c2ccccc2)nc1C,-112,-2,20*,0,0,
Cc1nc(N2CCN(c3ccccn3)CC2)c2c(C)c(C(=O)Nc3ccc(Br)cc3C)sc2n1,1,4,40*,1,-13,
O=C(Nc1ccc(O)c(-c2nc3ccccc3s2)c1)c1cccs1,-29,-2,360*,36*,703*,RORg DNA counter=i
COc1ccc(OC)c(C2C(C(=O)c3ccco3)=C(O)C(=O)N2CCN2CCOCC2)c1 (centres undefined),-51,6,-5,-1,.,
COC(=O)c1ccc(C(=O)OC)c(NC2=NS(=O)(=O)c3ccccc32)c1,7,-1,21*,2,-5,
CC(O)(c1ccccc1)c1nc(-c2cccc(F)c2)cs1 (centres undefined),-18,.,0,-1,.,
CCN1/C(=C/C(C)=O)Sc2ccc(OC)cc21,-44,0,1,-2,.,
Cc1cc(C)c(C)c(S(=O)(=O)N2CCN(c3ccccn3)CC2)c1C,3,0,3,2,.,
COc1ccc(Cl)cc1N=Cc1c(O)c2ccccc2oc1=O,5,4,7,-2,.,
COc1ccc(-n2nc(C(=O)NCC(=O)N3CCN(c4ccccn4)CC3)c3ccccc3c2=O)c(OC)c1,-71,2,-3,-1,.,
Clc1ccc(OCc2nn3c(-c4ccccc4)nnc3s2)c(Cl)c1,-37,1,26*,1,35*,
CC(C)Nc1nc(-c2cccnc2)nc(-c2ccccc2)c1C#N,-24,-2,23*,0,1,
COC(=O)/C=c1/sc2nc3ccccc3n2c1=O,4,2,3,2,.,
O=C(NCc1ccco1)C(c1ccccc1)N(C(=O)Cc1cccs1)c1cccnc1 (centres undefined),-21,3,2,0,.,

# Screening results as filed in PubChem.
